We go through four molecules from ChEMBL document CHEMBL1131609, “Syntheses and structure-activity relationships of novel retinoid X receptor agonists” (J Med Chem, 1998).

Test [1] addresses T1, Retinoic acid receptor alpha (Homo sapiens) (UniProt P10276).
T1 sequence (whole entry): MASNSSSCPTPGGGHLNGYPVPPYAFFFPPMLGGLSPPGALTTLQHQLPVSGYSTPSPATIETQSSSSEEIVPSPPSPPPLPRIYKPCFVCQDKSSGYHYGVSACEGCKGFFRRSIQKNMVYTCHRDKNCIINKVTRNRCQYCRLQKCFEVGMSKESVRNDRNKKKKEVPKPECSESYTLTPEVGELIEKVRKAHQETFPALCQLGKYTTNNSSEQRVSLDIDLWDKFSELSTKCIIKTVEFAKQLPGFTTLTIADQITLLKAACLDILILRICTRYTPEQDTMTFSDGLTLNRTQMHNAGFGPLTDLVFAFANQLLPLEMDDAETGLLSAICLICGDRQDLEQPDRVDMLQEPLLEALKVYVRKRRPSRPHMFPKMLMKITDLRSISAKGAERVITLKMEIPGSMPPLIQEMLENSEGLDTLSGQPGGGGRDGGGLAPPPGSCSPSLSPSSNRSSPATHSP
Nature of the test: Percent maximal induction of human RAR-alpha receptor relative to ATRA; Inactive. Type of test: functional.

For test [2], the target named is T2, Retinoic acid receptor gamma (Homo sapiens) (UniProt P13631).
T2 sequence (whole entry): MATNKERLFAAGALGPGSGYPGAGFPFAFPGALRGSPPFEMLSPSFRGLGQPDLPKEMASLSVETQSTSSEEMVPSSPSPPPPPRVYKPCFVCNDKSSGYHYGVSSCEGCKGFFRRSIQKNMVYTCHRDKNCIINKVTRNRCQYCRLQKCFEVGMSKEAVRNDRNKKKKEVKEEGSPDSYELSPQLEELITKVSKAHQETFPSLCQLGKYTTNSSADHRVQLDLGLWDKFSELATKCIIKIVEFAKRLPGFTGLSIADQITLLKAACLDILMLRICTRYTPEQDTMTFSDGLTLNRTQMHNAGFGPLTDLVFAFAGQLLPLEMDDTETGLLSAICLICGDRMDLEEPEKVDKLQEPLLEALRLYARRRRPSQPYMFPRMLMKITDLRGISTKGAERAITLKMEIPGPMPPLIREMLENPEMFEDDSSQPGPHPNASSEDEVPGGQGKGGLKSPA
Nature of the test: Percent maximal induction of human RAR-gamma receptor relative to ATRA; Inactive. Type of test: functional.

The target in test [3] is T1, Retinoic acid receptor alpha (Homo sapiens). Nature of the test: Relative EC30 for human RAR-alpha receptor as EC30(compound) divided by EC30(ATRA); Inactive.
Test [4] deals with T2, Retinoic acid receptor gamma (Homo sapiens). The test is described as follows: Relative EC30 for human RAR-gamma receptor as EC30(compound) divided by EC30(ATRA); inactive.
In test [5] the target is T3, Retinoic acid receptor beta (Homo sapiens) (UniProt P10826).
T3 sequence (whole entry): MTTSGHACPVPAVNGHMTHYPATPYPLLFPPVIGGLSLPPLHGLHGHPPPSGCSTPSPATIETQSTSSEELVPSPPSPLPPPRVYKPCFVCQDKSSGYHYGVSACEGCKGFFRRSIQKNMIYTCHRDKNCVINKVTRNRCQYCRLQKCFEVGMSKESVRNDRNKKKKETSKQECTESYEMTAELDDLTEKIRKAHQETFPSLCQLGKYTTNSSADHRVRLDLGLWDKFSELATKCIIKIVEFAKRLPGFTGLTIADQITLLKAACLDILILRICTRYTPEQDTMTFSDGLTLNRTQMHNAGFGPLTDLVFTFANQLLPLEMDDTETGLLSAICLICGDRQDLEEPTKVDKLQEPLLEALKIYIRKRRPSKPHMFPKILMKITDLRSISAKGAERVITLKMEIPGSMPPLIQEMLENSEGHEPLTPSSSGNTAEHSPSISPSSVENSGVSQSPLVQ
The test is described as follows: Relative EC30 for human RAR-beta receptor as EC30(compound) divided by EC30(ATRA).

For test [6], the target named is T2, Retinoic acid receptor gamma (Homo sapiens). The test is described as follows: Relative IC50 for human RAR-gamma receptor as IC50(compound) divided by IC50(ATRA). In a few lines:
(§1)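 Competitive binding used nuclear extracts of BHK clones stably expressing human RAR-α, β or γ, selected in 250 nM methotrexate. Extracts were incubated with [³H]-ATRA (added as 10 nM solution) and unlabeled compound for 16 h at 4 °C. Free ligand was removed with charcoal/dextran, and the supernatant was counted. Nonspecific binding was taken as binding with 1000-fold excess unlabeled ligand. IC50 from logarithmic plots was divided by the IC50 of ATRA.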

Test [7] addresses T1, Retinoic acid receptor alpha (Homo sapiens). The test is described as follows: Relative IC50 for human RAR-alpha receptor as IC50(compound) divided by IC50(ATRA). In a few lines:
as §1

For test [8], the target named is T3, Retinoic acid receptor beta (Homo sapiens). The test is described as follows: Relative IC50 for human RAR-beta receptor IC50(compound) divided by IC50(ATRA). Summed up: as §1
The target of test [9] is T2, Retinoic acid receptor gamma (Homo sapiens). The test is described as follows: Relative EC30 for human RAR-gamma receptor as EC30(compound) divided by EC30(ATRA); Inactive.
Test [10] deals with T3, Retinoic acid receptor beta (Homo sapiens). Nature of the test: Relative EC30 for human RAR-beta receptor as EC30(compound) divided EC30(ATRA); Inactive.
The target is the same in test [11]. Nature of the test: Percent maximal induction of human RAR-beta receptor relative to ATRA; Inactive. Type of test: functional.

Active and inactive are the calls of the source. The rule behind the calls is not given here.

Consider `CCC\C(=C(F)/C=C/C(C)=C/C(=O)O)c1ccc2c(c1)CCCN2C(C)C`, for which the Efficacy result in test [1] and in [2] was “inactive” each time. Also, the “Relative EC30” value in [3] and in test [4] was “inactive” throughout.
`CC\C(=C(F)/C=C/C(C)=C/C(=O)O)c1ccc2c(c1)CCCN2C(C)C`: the Efficacy entry in test [1] and in test [2] was “inactive” each time. The same molecule displayed a Relative EC30 in test [5] of 1600.
As to `CC(/C=C/C=C(\C)c1ccc2c(c1)CCCN2C(C)C)=C\C(=O)O`, the results for the Relative IC50 in test [6], in test [7] and in test [8] were 187, 372 and 432, respectively.
`CCCC\C(=C(F)/C=C/C(C)=C/C(=O)O)c1ccc2c(c1)CCCN2C(C)C`: the “Relative EC30” value in [9], in [10] and in test [3] was “inactive” in each case. Further, the Efficacy entry in test [1], in test [11] and in test [2] was “inactive” each time.
